Screening results: PubChem, The Scripps Research Institute Molecular Screening Center
Hits are enriched below; roughly 2.6% of the tested compounds scored in any of these assays.
SIAE inh: human SIAE inhibitors, primary screen, biochemical, fluorescence polarization, FP-Rh probe, 1536-well HTS. Sialate O-acetylesterase (Homo sapiens), Q9HAT2. 370,000 tested, 0.69% active. SIAE FP-Rh probe binding. inhibition, % at 9.66 µM. AID 1053197, 2014;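 active = inhibition above a cutoff: mean of compounds within the control limits plus 3 SD of those, cut at about 17% in these data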;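 also: 0% = plate median of compound wells and 100% = probe without SIAE protein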
Target sequence (Q9HAT2 whole entry, looked up): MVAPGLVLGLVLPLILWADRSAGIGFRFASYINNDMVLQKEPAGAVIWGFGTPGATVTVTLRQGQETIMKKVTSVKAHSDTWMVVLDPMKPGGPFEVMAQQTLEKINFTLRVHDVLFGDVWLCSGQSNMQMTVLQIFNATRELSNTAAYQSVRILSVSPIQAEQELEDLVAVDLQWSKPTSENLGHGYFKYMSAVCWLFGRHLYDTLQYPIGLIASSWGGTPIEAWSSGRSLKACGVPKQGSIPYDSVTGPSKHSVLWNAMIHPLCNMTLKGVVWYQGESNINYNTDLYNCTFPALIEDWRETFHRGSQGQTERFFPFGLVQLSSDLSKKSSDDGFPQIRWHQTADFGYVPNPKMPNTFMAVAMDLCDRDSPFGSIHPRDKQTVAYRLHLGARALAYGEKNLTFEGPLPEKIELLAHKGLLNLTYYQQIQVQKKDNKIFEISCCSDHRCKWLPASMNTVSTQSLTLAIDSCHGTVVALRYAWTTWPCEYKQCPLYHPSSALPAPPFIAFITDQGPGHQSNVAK
ABHD4 inh: ABHD4 inhibitors, primary screen, biochemical, fluorescence polarization, mouse; purified mABHD4, FP-Rh probe fluorescence polarization; inhibition, % at 8.92 µM; 370,000 tested, 0.54% active; (Lyso)-N-acylphosphatidylethanolamine lipase (Mus musculus), Q8VD66;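 active = inhibition exceeding the mean over every tested compound plus 3 SD, cut at about 30% in these data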;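 also: 0% = plate median of compound wells and 100% = S159A mutant with DMSO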
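Test system: mABHD4 protein; Read-out basis: % inhibition; Incubation: 45 min + 60 min at 25 °C; Repeats: single replicate; Technique: fluorescence polarization with parallel and perpendicular emission, 525/598 nm; Compound: 8.92 µM, single dose; Benchmarks: full inhibition S159A mutant plus DMSO, zero as sample-well median.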
PRMT1 FP inh: PRMT1 methyltransferase inhibitors, primary screen, biochemical, fluorescence polarization; Protein arginine N-methyltransferase 1 (Homo sapiens), Q99873; recombinant PRMT1, activity-based probe fluorescence polarization; inhibition, % at 2.79 µM; 370,000 tested, 1.3% active; AID 652257, 2013;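 active = inhibition above about 21% made by adding two undisclosed values, limit read from the data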
TCR-CD3 inh: inhibitors of human TCR-CD3 interaction, primary screen, biochemical, fluorescence, TAMRA-labeled TCR probe; T-cell receptor (TCR); inhibition, % at 9.4 µM; 360,000 tested, 0.37% active; AID 651800, 2012;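 also: recombinant mutant TCR 2C K166C tagged with TAMRA read by polarization; 0% = receptor in buffer alone and 100% = receptor with positive control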
HTRA1 inh: HTRA1 serine protease inhibitors, primary screen, biochemical, fluorescence polarization, HTS | Q92743 | recombinant HTRA1, FP-rhodamine activity-based probe | inhibition, % at 5.96 µM | 340,000 tested, 0.5% active; in the data active = inhibition above about 36%;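 also: 0% = enzyme with DMSO and 100% = wells lacking enzyme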
BSA TAMRA ctr: compounds interfering with TAMRA-BSA probe, counter-screen for TCR-CD3 interaction inhibitor project, biochemical, fluorescence, TAMRA-labeled BSA. shares compounds with TCR-CD3 inh. TAMRA-labeled BSA probe fluorescence counterscreen. inhibition, % at 9.4 µM. 1,200 tested, 10% active. AID 652035, 2013; in the data active = inhibition above about 23%;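 also: 0% = buffer low control and 100% = reference high control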
TCR-CD3 conf: TCR-CD3 interaction inhibitors, retest, confirmation, biochemical, fluorescence, TAMRA-labeled TCR probe; shares compounds with TCR-CD3 inh; TAMRA-labeled TCR probe fluorescence binding assay; inhibition, % at 9.4 µM; 1,200 tested, 48% active; AID 652036, 2013
Numbers without * were called inactive; . = no result shown. Rule as the data show it, unless noted: active = inhibition above about 19%; inactive = the rest.

SMILES	SIAE inh	ABHD4 inh	PRMT1 FP inh	TCR-CD3 inh	HTRA1 inh	BSA TAMRA ctr	TCR-CD3 conf
COc1ccc(CN(CC#Cc2ccccc2)Cc2ccccc2)c(OC)c1	-1.4	-8.9	-1.9	.	.	.	.
O=C(NN=C1CCCC1)c1ccccc1O	8.1	6.7	-2.2	22.5*	13.2	-14.8	15.3
CCC(CC)NC(=O)O[C@H]1CC[C@@]23CCCN2C(=O)CCC[C@H]3[C@H]1C	-4.3	5.6	-0.6	.	.	.	.
O=C(Nc1nc2c(F)cc(F)cc2s1)c1ccco1	1.7	-3.4	-7.0	2.7	-4.8	.	.
CCCC(C(=O)NC1CCCC1)N(Cc1ccc(F)cc1)C(=O)c1snc(C(N)=O)c1N (stereo not given)	-1.2	-7.9	-1.1	1.1	-5.9	.	.
CCCCNC(=O)OCCCN1CCC2(CCC(c3ccccc3)CC2)C1 (stereo not given)	0.5	-3.9	3.9	.	.	.	.
CCCC(=O)N1CCC[C@]2(CC[C@H](CCC(=O)OCC)O2)C1	-1.1	-3.7	1.5	.	.	.	.
COc1ccccc1OC(=O)c1ccc2nsnc2c1	-0.3	-2.2	3.3	20.6*	-6.4	6.1	4.5
Cc1ccc(NC(=O)NNC(=O)c2cc3ccccc3cc2O)cc1	1.6	-3.9	-5.2	31.7*	18.0	-1.5	21.0*
O=C(N/N=C\c1ccc(Sc2ccccn2)o1)c1cccc(F)c1	-0.5	-22.6	3.7	-6.0	-4.3	.	.
CCN(CC)Cc1c(O)c(Cl)cc2c3c(c(=O)oc12)CCCC3	-3.2	28.8	0.6	22.4*	-1.0	-4.5	-1.9
O=C(NNC(=O)c1cc(Cl)ccc1O)c1cccc(S(=O)(=O)N2CCOCC2)c1	13.3	16.9	0.6	43.2*	21.1	-11.0	31.3*
c1ccc(Cn2c(SC3CCCCC3)nnc2-c2cccnc2)cc1	-3.5	8.5	2.2	.	.	.	.
O=C1CC(c2ccc(O)c(O)c2)Oc2c1ccc(O)c2O (stereo not given)	10.6	27.8	36.7*	27.7*	33.5	-22.9	33.1*
Cc1c(C(=O)O)sc2nc(-c3cccs3)cc(C(F)(F)F)c12	-10.3	-4.8	1.0	5.2	-21.7	.	.
CCCOc1ccc(C(=O)NNC(=S)NC(=O)c2ccco2)cc1	2.4	5.0	0.8	19.8*	9.6	-13.2	13.9
N#CCC(=O)Nc1ccc(C(=O)OCC(=O)Nc2cccc(C(F)(F)F)c2)cc1	-74.1	-80.7	2.8	34.8*	-78.3	-4.8	2.5
CN1c2cccc3cccc(c23)N(C)C1(C)C	3.6	27.4	17.5	-4.5	4.6	.	.
CCOc1ccccc1NC(=O)C(=O)N/N=C/c1cc(Br)ccc1O	0.9	14.4	-2.9	27.9*	14.3	-9.9	21.4*
Cc1ccc(C(=O)NN2C(=O)/C(=C/c3cn(C)c4ccccc34)SC2=S)cc1	-0.9	-1.2	7.3	-3.4	-3.2	.	.
CC(C)(N[C@@H](Cc1ccccc1)C(=O)NCCc1c[nH]c2ccccc12)C(=O)NC1CCCCC1	3.2	1.0	-1.9	.	.	.	.
COc1cccc(NC(=O)Nc2c(-c3ccc(F)cc3)nc3ncccn23)c1	3.9	2.7	-1.2	.	.	.	.
CC(C)Oc1cccc(-c2n[nH]c(=S)n2N=Cc2ccc(OCc3ccccc3)cc2)c1	4.7	-10.6	5.8	.	.	.	.
O=C(NNC(=O)C1COc2ccccc2O1)c1ccccc1O (stereo not given)	7.5	5.9	0.8	28.7*	21.0	-11.8	24.8*
COc1ccccc1NS(=O)(=O)c1cccc(C(=O)N/N=C/c2cn(-c3ccccc3)nc2-c2ccccc2)c1	-96.6	-91.2	-4.8	45.0*	-27.1	22.3	43.6*
SMILES	SIAE inh	ABHD4 inh	PRMT1 FP inh	TCR-CD3 inh	HTRA1 inh	BSA TAMRA ctr	TCR-CD3 conf
C/C(=N\NC(=O)CCc1c(C)n[nH]c1C)c1ccc([N+](=O)[O-])cc1	-2.7	-0.6	-2.2	4.2	3.2	.	.
O=C1C=C[C@H]2CC[C@@H](O)[C@@H]1[C@@H]2Sc1ccccc1	1.0	6.5	-0.8	.	.	.	.
COc1ccc(-c2cn(-c3ccc(Cl)cc3)c3[n+]2CCCCC3)cc1	5.7	-2.9	-0.9	33.8*	0.3	-5.9	0.5
COc1ccc2c(c1)C[C@@H](CON1C(C)(C)CCCC1(C)C)N2S(=O)(=O)c1ccc(C)cc1	-1.9	-5.3	-3.1	.	.	.	.
O=C(O)c1ccccc1/C=N/NC(=O)c1cc(-c2ccco2)nc2ccccc12	11.1	11.0	15.5	19.7*	20.1	-8.5	25.1*
O=C(NNC(=S)NC(=O)c1cccc([N+](=O)[O-])c1)c1ccc(Br)cc1	2.3	2.2	-0.5	19.9*	4.8	-7.4	17.4
O=C(O)CCCCCn1c(SCC(=O)N2CCCC2)nc2ccsc2c1=O	-0.7	-2.0	0.0	1.8	3.1	.	.
C/C(=N\NC(=O)Cc1cccs1)c1ccco1	5.5	3.0	0.6	.	.	.	.
NC(=O)[C@H]1CC2(CC(c3cccc(NC(=O)COc4ccc(Cl)cc4)c3)=NO2)CN1C(=O)C(c1ccccc1)c1ccccc1 (stereo not given in full)	-81.8	-75.5	-3.0	31.6*	-90.2	4.5	22.6*
Cc1cc(C(=O)OCC(=O)NC2CCS(=O)(=O)C2)c2ccccc2n1 (stereo not given)	-6.7	-1.7	-1.0	7.3	-1.3	.	.
O=c1c2c(-c3ccc(Cl)cc3)csc2ncn1/N=C/c1cccc([N+](=O)[O-])c1O	6.6	7.1	1.8	30.2*	11.5	-10.5	28.9*
COc1ccc(NC2CCN(C3CC(=O)N(c4ccc(F)c(Cl)c4)C3=O)CC2)cc1 (stereo not given)	-2.2	-17.2	2.1	-2.7	-13.4	.	.
Clc1cc2cccnc2c2ncccc12	3.9	5.8	0.3	-1.1	-8.7	.	.
COC(=O)c1cc(O)c(O)c(O)c1	7.8	12.2	3.7	22.1*	12.7	-1.0	20.0*
CCC(=O)NNC(=O)c1c(O)c2ccccc2[nH]c1=O	-1.3	3.3	-2.2	32.8*	-4.2	-3.9	24.3*
O=S(=O)(c1ccc(NC(=S)NCCC(c2ccccc2)c2ccccc2)cc1)N1CCOCC1	-230.0	-100.7	0.5	32.8*	-72.8	14.1	17.6
N#CCC(=O)Nc1ccc(C(=O)OC(C(=O)Nc2cc(C(F)(F)F)ccc2Cl)c2ccccc2)cc1 (stereo not given)	-96.5	-70.5	-4.4	46.6*	-86.8	18.6	33.9*
COCCNC(=O)c1ccc(N2CC3CC(C2)c2cccc(=O)n2C3)c(NC(=O)c2ccccc2Br)c1 (stereo not given)	-2.2	-0.9	0.6	49.1*	-1.3	6.6	2.1
